XBP1 UPR activ – activators of adaptive XBP1 UPR arm, primary screen, cell-based, CHO-XBP1 luciferase reporter, luminescence, uHTS; activation, % at 20 µM; 330,000 compounds, 0.33% hits; IRE1-XBP1 UPR activation; percent of tunicamycin response, DMSO as zero; AID 463104, 2010;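 active = versus positive control, 20 µM dose yields 30% or more activation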
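Material: CHO cell line with stable XBP1 luciferase reporter; buffer or medium: F12 medium containing 10% fetal bovine serum; compound: single point, 20 µM final compound, 1% DMSO; incubation: 6 h treatment, 37 °C; measured by: glow luminescence from Steady-Glo reagent; evaluation: activation, % of tunicamycin; control set: tunicamycin high, DMSO low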
CHOP inhibitor – inhibitors of CHOP promoter induction, primary screen, cell-based, unfolded protein response, luciferase reporter | CHO-K1 CHOP-promoter luciferase, tunicamycin-induced, 15-18 h | inhibition, % at 10 µM | 220,000 compounds, 3.8% hits | AID 2732, 2010;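 active = compounds that reduced the stress-induced luciferase reporter signal by more than about 70% of percent inhibition, limit read from the data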
697 NFkB inh – inhibitors of PMA/ionomycin-induced NF-kB reporter, 697 cells, primary screen, B-cell NF-kB inhibitor project, cell-based, luminescence, uHTS | 697 B-cell NF-kB luciferase reporter, 16 h | inhibition, % at 4 µM | 330,000 compounds, 0.33% hits; in the data active = inhibition above about 35%
Gli-Sufu antag – Gli-Sufu pathway antagonists, primary screen, luciferase luminescence, Sufu-KO-LIGHT cells, uHTS | Sufu-KO-LIGHT fibroblasts, Gli luciferase reporter luminescence | inhibition, % at 5 µM | 340,000 compounds, 0.74% hits;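 active = inhibition above about 55%, limit read from the data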
UPR CHOP act – activators of apoptotic CHOP UPR arm, primary screen, cell-based, CHO-CHOP luciferase reporter, luminescence, uHTS | 330,000 compounds, 0.34% hits | activation, % at 10 µM | UPR activation; percent of tunicamycin response over DMSO baseline;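 active = at 10 µM dose, activation of 40% or more, normalized to positive control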
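Dosing – one dose, 10 µM in 0.5% DMSO · System – CHO-CHOP cells, stable luciferase reporter of PERK-eIF2a-CHOP signalling · Input – 500 cells/well · Control set – tunicamycin 10 µg/mL final as positive, DMSO-only wells as negative · Timing – 6 h compound treatment, 37 °C · Measure – % activation vs tunicamycin · Technique – luminescence read with Steady-Glo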
Jurkat NFkB inh – inhibitors of induced NF-kB luciferase reporter, primary screen, TCR NF-kB activation inhibitor project, cell-based, luminescence, uHTS. Jurkat, PMA/ionomycin-induced NF-kB luciferase reporter. 330,000 compounds, 0.53% hits. AID 435003, 2010. inhibition, % at 4 µM; in the data active = inhibition above about 50%
Each line names hits and unclear results; the compound was inactive in the other large screens. Hits are enriched below; roughly 3.9% of the tested compounds scored in any of these assays.

Cc1ccc(/C=C2/C(=O)NC(=O)N(CCc3ccc(F)cc3)C2=O)o1	CHOP inhibitor 83
CCOC(=O)C1=C(N)Oc2cc(C)oc(=O)c2C12C(=O)N1c3c(cc(OC)cc32)C(C)=CC1(C)C (centres undefined)	CHOP inhibitor 76
CCOC(=O)C1=C(N)Oc2cc(C)oc(=O)c2C12C(=O)N1c3c(cccc32)C(C)CC1(C)C (centres undefined)	CHOP inhibitor 83
CCCCn1c(O)c(C(CC)=NC(C)c2ccccc2)c(=O)[nH]c1=O (centres undefined)	CHOP inhibitor 81
CCOc1ccc(N=Cc2c(O)n(Cc3ccccc3)c(=S)[nH]c2=O)cc1	none
CC(=O)[C@H]1CCC2C3CC[C@H]4C[C@H](O)CC[C@]4(C)C3CC[C@@]21C (some centres undefined)	none (no result: XBP1 UPR activ, 697 NFkB inh, Gli-Sufu antag, UPR CHOP act, Jurkat NFkB inh)
C[C@H]1C2Cc3ccc(O)cc3C1(C)CCN2CC1CC1 (some centres undefined)	none (no result: XBP1 UPR activ, 697 NFkB inh, Gli-Sufu antag, UPR CHOP act, Jurkat NFkB inh)
CCCCn1c(O)c(C(CC)=Nc2ccc(OCC)cc2)c(=O)[nH]c1=O	CHOP inhibitor 91
CC(=NNC(=S)N1CC2CCC(CC2)C1)c1nccs1	Gli-Sufu antag 91 (no result: XBP1 UPR activ, CHOP inhibitor, 697 NFkB inh, UPR CHOP act, Jurkat NFkB inh)
O=[N+]([O-])c1ccc(O[C@@H]2O[C@H](CO)[C@@H](O)[C@H](O)[C@H]2F)c([N+](=O)[O-])c1	none (no result: XBP1 UPR activ, 697 NFkB inh, Gli-Sufu antag, UPR CHOP act, Jurkat NFkB inh)
CN(C)c1ccc(/C=C/c2cc[n+](C)c3ccccc23)cc1	Gli-Sufu antag 87 (no result: XBP1 UPR activ, 697 NFkB inh, UPR CHOP act, Jurkat NFkB inh)
CC(=O)OC1C(O)C(C)OC(OC2C(OC(=O)C3CCC4C(C3)OC3(CC(OC(=O)/C=C/c5ccccc5)C(C)CO3)C43CO3)OC(C)C(O)C2OC(C)=O)C1O (centres undefined)	Gli-Sufu antag 90 (no result: XBP1 UPR activ, CHOP inhibitor, 697 NFkB inh, UPR CHOP act, Jurkat NFkB inh)
CCOC(=O)C1=C(N)OC2=C(C(=O)CCC2)C12C(=O)N1c3c(ccc(C)c32)C(C)=CC1(C)C (centres undefined)	none
CC(=O)OC(C)(C)/C=C/C(=O)[C@](C)(O)[C@H]1[C@H](O)C[C@@]2(C)[C@@H]3CC=C4[C@H](C[C@H](O)C(=O)C4(C)C)[C@]3(C)C(=O)C[C@]12C	Gli-Sufu antag 88 (no result: XBP1 UPR activ, 697 NFkB inh, UPR CHOP act, Jurkat NFkB inh)
O=P(Nc1cccc(F)c1)(Oc1ccccc1F)Oc1ccccc1F	CHOP inhibitor 76
CCn1c(O)c(N=Nc2ccc(S(=O)(=O)N3CCOCC3)cc2)c(=O)n(CC)c1=S	CHOP inhibitor 73
ON1C2CCCCC2N(O)C1c1ccccc1 (centres undefined)	CHOP inhibitor 89
NC(=O)COc1c(F)cc(SCCNS(=O)(=O)c2ccccc2)cc1F	none (no result: XBP1 UPR activ, 697 NFkB inh, Gli-Sufu antag, UPR CHOP act, Jurkat NFkB inh)
Cc1ccc(/C=C2\C(=O)NC(=S)N(c3ccccc3F)C2=O)s1	CHOP inhibitor 107 (no result: XBP1 UPR activ, 697 NFkB inh, UPR CHOP act, Jurkat NFkB inh)
CCC(=O)c1cn(Cc2ccc(C#N)cc2)c2ccccc12	none
CNC(=O)OCC[N+](C)(C)C	none (no result: XBP1 UPR activ, 697 NFkB inh, Gli-Sufu antag, UPR CHOP act, Jurkat NFkB inh)
CCC(C)N1C(=O)NC(=O)C2(Cc3c(ccc4ccccc34)N(C)C2)C1=O (centres undefined)	CHOP inhibitor 76
CCOC(=O)C1=C(N)Oc2cc(C)oc(=O)c2C12C(=O)N1c3c(cccc32)C(C)=CC1(C)C (centres undefined)	none
COc1ccc2c3c1O[C@H]1C(=O)CC[C@@]4(O)C(C2)N(CC2CC2)CCC314 (some centres undefined)	none (no result: XBP1 UPR activ, 697 NFkB inh, Gli-Sufu antag, UPR CHOP act, Jurkat NFkB inh)
C=CCn1c(O)c(C=NCCCOc2ccc(CC)cc2)c(=O)[nH]c1=S	CHOP inhibitor 77
CC12CCC3C(CCC4=C(O)C(=O)CCC43C)C1CCC2=O (centres undefined)	none (no result: XBP1 UPR activ, 697 NFkB inh, Gli-Sufu antag, UPR CHOP act, Jurkat NFkB inh)
CC12CNCC(C)(CNC1)C2O (centres undefined)	CHOP inhibitor 88
CC(C)C(=O)c1cn(Cc2ccccc2C#N)c2ccccc12	CHOP inhibitor 77
COc1ccc2c(c1)[C@@]13CCCC[C@H]1[C@@H](C2)NCC3	none (no result: XBP1 UPR activ, 697 NFkB inh, Gli-Sufu antag, UPR CHOP act, Jurkat NFkB inh)
Cc1cccc(NP(=O)(Oc2ccccc2F)Oc2ccccc2F)c1	CHOP inhibitor 78 (no result: XBP1 UPR activ, 697 NFkB inh, UPR CHOP act, Jurkat NFkB inh)
O=c1c2ccccc2nc(/C=C/c2ccc(O)cc2)n1-c1ccc(O)cc1	none (no result: CHOP inhibitor)
Cc1[nH]nc2ccc(-c3cncc(OC[C@@H](N)Cc4c[nH]c5ccccc45)c3)cc12	Gli-Sufu antag 93 (no result: XBP1 UPR activ, CHOP inhibitor, 697 NFkB inh, UPR CHOP act, Jurkat NFkB inh)
CCOC(=O)c1c(NC(NC(=O)CF)C(Cl)(Cl)Cl)sc2c1CCCC2 (centres undefined)	CHOP inhibitor 74
CC(=O)OC(C)(C)/C=C/C(=O)C(C)(O)C1C(O)CC2(C)C3CC=C4C(CC(O)C(=O)C4(C)C)C3(C)C(=O)CC12C (centres undefined)	Gli-Sufu antag 87 (no result: XBP1 UPR activ, CHOP inhibitor, 697 NFkB inh, UPR CHOP act, Jurkat NFkB inh)
C=CCN1CC[C@]23CCCCC2[C@H]1Cc1ccc(O)cc13 (some centres undefined)	none (no result: XBP1 UPR activ, 697 NFkB inh, Gli-Sufu antag, UPR CHOP act, Jurkat NFkB inh)
NCC#Cc1ccccc1	none (no result: XBP1 UPR activ, 697 NFkB inh, Gli-Sufu antag, UPR CHOP act, Jurkat NFkB inh)
CCOC(=O)c1c(NC(=O)c2c(N)n(CCCOC)c3nc4ccccc4nc23)sc2c1CCCC2	none
O=C(O)c1cc[c]([Hg][Cl])cc1	none
C[C@H](Cc1ccc2c(c1)OC(C(=O)O)(C(=O)O)O2)NC[C@H](O)c1cccc(Cl)c1	none (no result: XBP1 UPR activ, 697 NFkB inh, Gli-Sufu antag, UPR CHOP act, Jurkat NFkB inh)
CC(C)CCn1c(=O)c(C(=O)Nc2ccccc2S(N)(=O)=O)c(O)c2ccccc21	CHOP inhibitor 92
CCCN1CCC[C@@H](c2cccc(C#N)c2)C1	none (no result: XBP1 UPR activ, 697 NFkB inh, Gli-Sufu antag, UPR CHOP act, Jurkat NFkB inh)
c1ccc(C2N3CCCN23)cc1 (centres undefined)	none
CCCCn1c(O)c(C(C)=NC(C)c2ccccc2)c(=O)[nH]c1=O (centres undefined)	none
C=C(C)CSc1nnc([C@@H](N)Cc2c[nH]c3ccccc23)o1	none
NC(=O)CI	none (no result: XBP1 UPR activ, 697 NFkB inh, Gli-Sufu antag, UPR CHOP act, Jurkat NFkB inh)
COc1cc(/C=C(/C)[N+](=O)[O-])ccc1OCc1ccccc1Cl	CHOP inhibitor 106
CC1=C(C)CC2(C(=O)NC(=O)NC2=O)C(C)C1 (centres undefined)	none (no result: XBP1 UPR activ, CHOP inhibitor, 697 NFkB inh, UPR CHOP act, Jurkat NFkB inh)
O=c1c2ccccc2nc(/C=C/c2ccc(O)cc2)n1-c1cccc(O)c1	CHOP inhibitor 71

Screening results: PubChem BioAssay, several laboratories
